Laboratory results as given in publication PMC3460462 (The Journal of Biological Chemistry, 2012).
Ends that are not written are not given here.

How the values were obtained:
Assay type in all cases: cell-based
mFpr2 [1] = target: T1, mFpr2 (Mus musculus, UniProt O88536); experiment: FLIPR Ca2+ assay, HEK293T cells transfected with mFpr2 and Gα16
T1 sequence (O88536 1-351): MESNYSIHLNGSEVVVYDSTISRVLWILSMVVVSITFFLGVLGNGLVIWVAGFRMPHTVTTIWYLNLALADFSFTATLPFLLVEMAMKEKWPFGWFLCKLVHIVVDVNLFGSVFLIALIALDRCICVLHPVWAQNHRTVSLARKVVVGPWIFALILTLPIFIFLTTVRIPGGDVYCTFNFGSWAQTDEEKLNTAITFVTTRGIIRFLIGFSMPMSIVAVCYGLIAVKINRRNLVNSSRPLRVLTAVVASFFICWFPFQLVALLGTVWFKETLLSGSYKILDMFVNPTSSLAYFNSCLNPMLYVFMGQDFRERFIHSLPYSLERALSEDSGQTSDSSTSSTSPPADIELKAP

mFpr1 [2] = target: T2, mFpr1 (Mus musculus, UniProt P33766); experiment: FLIPR Ca2+ assay, HEK293T cells transfected with mFpr1 and Gα16
T2 sequence (P33766 1-364): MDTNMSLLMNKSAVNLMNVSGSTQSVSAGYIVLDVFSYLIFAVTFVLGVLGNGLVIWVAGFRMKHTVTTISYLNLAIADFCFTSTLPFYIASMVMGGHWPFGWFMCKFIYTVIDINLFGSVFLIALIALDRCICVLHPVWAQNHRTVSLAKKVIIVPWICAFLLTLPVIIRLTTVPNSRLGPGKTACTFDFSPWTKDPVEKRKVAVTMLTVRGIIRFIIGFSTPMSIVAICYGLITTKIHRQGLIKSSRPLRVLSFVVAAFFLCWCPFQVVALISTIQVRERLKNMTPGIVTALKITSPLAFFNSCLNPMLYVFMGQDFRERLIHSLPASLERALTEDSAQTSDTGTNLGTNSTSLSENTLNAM

mock-transfected cells = experiment: FLIPR Ca2+ assay, mock-transfected negative control; settings: mock-transfected negative controls; different kinetics
Summary of the method: (§1)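 HEK293T PEAKrapid cells seeded on poly-D-lysine, transfected 24 h later (jetPEI) with receptor plus Gα16 in equal amounts, or empty vector for mock. After 48 h, loaded with 2 μM Fluo-4 AM and 50 μM probenecid for 2 h at room temperature in C1 buffer (HEPES, pH 7.2), then rinsed three times. About 50,000 cells per well on FLIPR; ligands in C1. Response is ΔF/F0 (peak over baseline), fitted with a variable-slope sigmoid.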

mFpr-rs1 = target: T3, mFpr-rs1 (Mus musculus, UniProt O08790); experiment: FLIPR Ca2+ assay, HEK293T cells transfected with mFpr-rs1 and Gα16
T3 sequence (O08790 1-351): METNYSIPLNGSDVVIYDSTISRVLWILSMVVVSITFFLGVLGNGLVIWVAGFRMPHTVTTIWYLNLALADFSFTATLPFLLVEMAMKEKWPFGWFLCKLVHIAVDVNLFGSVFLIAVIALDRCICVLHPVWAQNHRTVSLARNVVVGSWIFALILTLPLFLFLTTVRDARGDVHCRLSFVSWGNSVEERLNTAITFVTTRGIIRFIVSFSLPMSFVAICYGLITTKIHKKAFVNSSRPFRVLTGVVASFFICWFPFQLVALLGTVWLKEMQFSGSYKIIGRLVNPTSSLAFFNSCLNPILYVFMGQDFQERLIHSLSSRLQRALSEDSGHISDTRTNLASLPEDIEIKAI

hFPR2 = target: T4, hFPR2 (Homo sapiens, UniProt P25090); experiment: FLIPR Ca2+ assay, HEK293T cells transfected with hFPR2 and Gα16; settings: 1% DMSO
T4 sequence (P25090 1-351): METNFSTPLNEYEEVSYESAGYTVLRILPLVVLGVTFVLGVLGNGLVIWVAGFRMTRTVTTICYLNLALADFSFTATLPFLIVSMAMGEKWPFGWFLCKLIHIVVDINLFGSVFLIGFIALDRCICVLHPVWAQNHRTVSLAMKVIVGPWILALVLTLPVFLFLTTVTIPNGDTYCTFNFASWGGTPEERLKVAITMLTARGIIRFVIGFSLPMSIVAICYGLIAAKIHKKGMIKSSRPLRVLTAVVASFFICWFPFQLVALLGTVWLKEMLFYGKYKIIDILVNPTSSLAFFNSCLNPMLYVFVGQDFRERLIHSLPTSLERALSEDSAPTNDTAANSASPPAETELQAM

[3] = system: human receptors (hFPR1, hFPR2, hFPR3); experiment: FLIPR Ca2+ assay, human receptors
Summary of the method: as §1

mFpr2 [4] = target: T1, mFpr2; experiment: Single-cell resolution Ca2+ imaging, mFpr2; settings: 9 μM fMLF; single-cell Fura-2 Ca2+ imaging
Summary of the method: (§2)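 Single-cell Ca2+ imaging on a Pathway Bioimager. HEK293T PEAKrapid cells cotransfected with receptor, Gα16 and EGFP plasmid (1/10) and loaded with Fura-2/AM. […] C1 buffer application served as mechanical control, with buffer-responding cells excluded; 30 μM ATP checked viability. Mock-transfected cells were the negative control, and responding cells were counted.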

mFpr1 [5] = target: T2, mFpr1; experiment: Single-cell resolution Ca2+ imaging, mFpr1; settings: 9 μM fMLF; single-cell Fura-2 Ca2+ imaging
Summary of the method: as §2

[6] = system: all other family members (hFPR3, vomeronasal Fprs); experiment: Single-cell resolution Ca2+ imaging, all other Fpr family members; settings: 9 μM fMLF; single-cell Fura-2 Ca2+ imaging
Summary of the method: as §2

Compound: H-RIHIGPGRALYTT-OH [V3gp120 HIV (BK-130)]
- concentrations at which only a weak activation was seen (mFpr2 [1]; weak activation): ≥ 30 µM
- EC50 (mFpr1 [2]): 4.5 µM
- activation threshold (mFpr1 [2]; FLIPR Ca2+): ~1 µM
- subtype selectivity (in words) (mFpr1 [2]; mFpr1 versus mFpr2, FLIPR Ca2+): strongly preferential activators of mFpr1

Compound: C[S+](C)[O-] [DMSO, dimethyl sulfoxide]
- saturation reached at (mFpr2 [1]; DMSO concentration): ~3%
- threshold of activation (mFpr2 [1]; DMSO concentration): ~0.1%
- concentrations giving unspecific DMSO-dependent signals (mock-transfected cells): > 2%
- receptor activation (in words) (mFpr-rs1): but not mFpr-rs1
- saturation reached at (mFpr1 [2]; DMSO concentration, FLIPR Ca2+): ~3%
- threshold of activation (mFpr1 [2]; DMSO concentration, FLIPR Ca2+): ~0.1%
- receptor activation (in words) (hFPR2): susceptible

Compound: Ac2-26: classical Fpr agonist purchased from Tocris (Ac-AMVSEFLKQAWFIENEEQEYVQTVK; UniProt P04083 2-26, looked up, fragment)
- Ca2+ response (in words) [3]: robust Ca^2+ elevations

Compound: N-formylmethionine-leucine-phenylalanine [fMLF]
- activation by fMLF (in words) (mFpr2 [4]): could be activated
- activation by fMLF (in words) (mFpr1 [5]): could be activated
- activation by fMLF (in words) [6]: did not respond
